Values after ≈ are worked out from the molar mass of the structure shown.
Columns and labels:
Schistosoma mansoni [1] = experiment: Concentration required to kill 50% of 21 day old worms 5 days after drug treatment.; format: functional, organism-based; details: Puerto Rican, 120 h
Summary of the method: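 Juvenile S. mansoni (Puerto Rican strain) were perfused from CD1 mice 3 weeks post-infection and washed. They were cultured 6–8 per well in 200 µL DMEM with 2 mM glutamine, penicillin/streptomycin and 10% FCS at 37 °C, 5% CO2. Viability of individual worms was scored on day 5 after dosing (120 h).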

[2] = Concentration required to kill 50% HepG2 cells as detected by MTT staining; format: toxicity, cell-based; details: homo sapiens, read-out: TC50 (the source's name)
[3] = Percentage of parent compound remaining after incubation for 90 minutes with cyropreserved mouse hepatocytes at a concentration of 1uM compound and […], determined by LCMS; format: ADME, tissue-based, Hepatocyte; details: cryopreserved mouse hepatocytes, read-out: Stability
Summary of the method: (§1)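 Compound was incubated at 1 µM final (2 µM working solution mixed 1:1 with hepatocyte suspension) in supplemented KHB pH 7.4. Conditions: 37 °C, 5% CO2, gentle mixing, duplicates. Reaction quenched with ice-cold acetonitrile containing standard; analysed by LC-MS/MS. % remaining = AUC at t / AUC at T0.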

Schistosoma mansoni [4] = experiment: Concentration required to kill 50% of 42 day old worms 5 days after drug treatment.; format: functional, organism-based; details: Puerto Rican, 120 h
Summary of the method: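 Adult S. mansoni were perfused from CD1 mice 6 weeks post-infection and washed. They were cultured 3 pairs per well in 1 mL DMEM with 2 mM glutamine, penicillin/streptomycin and 10% FCS […] at 37 °C, 5% CO2. Viability of individual worms was scored on day 5 (120 h).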

[5] = Percentage of parent compound remaining after incubation for 90 minutes with cyropreserved human hepatocytes at a concentration of 1uM compound and 1 million cells/uL, determined by LCMS/MS; format: ADME, tissue-based, Hepatocyte; details: cryopreserved human hepatocytes, read-out: Stability; summary of the method: as §1
[6] = Plasma protein binding determined at 10uM by LC-MS/MS.; format: ADME, cell-free; details: mouse
Summary of the method: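 Equilibrium dialysis of plasma spiked at 10 µM (0.1% DMSO) against PBS pH 7.4, 6 h at 37 °C, duplicates. Both chambers analysed by LC-MS/MS after acetonitrile precipitation. % free = buffer/plasma area ratio; recovery also calculated.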

[7] = Mean oral bioavailability in Swiss albino male mice at […] per compound (administered in a mixture of 5 compounds to 3 mice) assessed by LCMS/MS.; note: dose 2.5 mg/kg; format: ADME, organism-based; details: male, Swiss albino, mouse, in vivo, read-out: Bioavailability
[8] = Mean observed clearance in Swiss albino male mice at 1 mg/kg per compound (administered iv in a mixture of 5 compounds to 3 mice) assessed by LCMS/MS.; format: ADME, organism-based; details: mouse, in vivo
Summary of the method: (§2)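 Male Swiss albino mice (~30 g), 3 per experiment, mostly dosed as mixtures of 5 compounds iv via the lateral tail vein. Vehicle: 10% DMSO/90% 50 mM Na2HPO4 with 0.5% Tween-80. Blood sampled at 5, 15, 30 min and 1, 2, 4, 8, 24 h. Plasma stored at −20 °C and quantified by LC-MS after acetonitrile precipitation.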

[9] = Percentage of parent compound remaining after incubation for 30 minutes with cyropreserved mouse hepatocytes at a concentration of 1uM compound and […], determined by LCMS; format: ADME, tissue-based, Hepatocyte; details: cryopreserved mouse hepatocytes, read-out: Stability; summary of the method: as §1
[10] = Mean plasma concentration at 24h in Swiss albino male mice at […] per compound (administered orally in a mixture of 5 compounds to 3 mice) assessed by LCMS/MS.; format: ADME, organism-based; details: mouse, po
[11] = Solubility at 25 degC of compound (diluted from DMSO) in PBS at pH 7.4 determined after 24h (1h sonication, 22h shaking, 1h sonication) by LCMS/MS; format: physicochemical
[12] = Mean volume of distribution at steady state in Swiss albino male mice at 1 mg/kg per compound (administered iv in a mixture of 5 compounds to 3 mice) assessed by LCMS/MS.; format: ADME, organism-based; details: mouse, in vivo, read-out: Volume
Summary of the method: (§3)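 Male Swiss albino mice (~30 g), 3 per experiment, mostly dosed as mixtures of 5 compounds iv via the lateral tail vein. Vehicle: 10% DMSO/90% 50 mM Na2HPO4 with 0.5% Tween-80. Plasma stored at −20 °C and quantified by LC-MS after acetonitrile precipitation.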

[13] = Mean half-life in Swiss albino male mice at 1 mg/kg per compound (administered iv in a mixture of 5 compounds to 3 mice) assessed by LCMS/MS.; format: ADME, organism-based; details: mouse, in vivo; summary of the method: as §3
[14] = Mean AUC inf in Swiss albino male mice at 1 mg/kg per compound (administered iv in a mixture of 5 compounds to 3 mice) assessed by LCMS/MS.; format: ADME, organism-based; details: mouse, in vivo; for AUC(0-inf): male, Swiss albino; summary of the method: as §2
[15] = Mean time to peak plasma concentration in Swiss albino male mice at […] per compound (administered orally in a mixture of 5 compounds to 3 mice) assessed by LCMS/MS.; format: ADME, organism-based; details: mouse, po
[16] = Mean plasma concentration at 4h in Swiss albino male mice at […] per compound (administered orally in a mixture of 5 compounds to 3 mice) assessed by LCMS/MS.; format: ADME, organism-based; details: mouse, po
[17] = Concentration required to kill 50% MRC-5 cells as detected by Alamar blue staining; format: toxicity, cell-based, MRC5; details: homo sapiens, read-out: TC50 (the source's name)
[18] = Partition coefficient of compound between n-octanol and PBS (pH7.4); format: physicochemical; details: octanol/water, pH 7.4
Summary of the method: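 Shake-flask method using octanol and PBS pH 7.4, each pre-saturated with the other. Compound was shaken 2 h at 850 rpm, 25 °C, then the phases were separated by centrifugation and both layers diluted and analysed by LC-MS/MS. LogD = log(octanol AUC × relative dilution / buffer AUC).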

Schistosoma mansoni [19] = experiment: Percentage of worms remaining following treatment of female CD1 mice infected with S. mansoni worms (21 day old - juvenile or 42 day old - adult) with compound by oral gavage. Worms were recovered by portal perfusion with citrate saline 8-14 days post treatment and counted. Percentages are from a mean of 5 or 6 animals.; format: functional, Mus musculus; design: concentration or dose not given beside the values
Summary of the method: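 Female CD1 mice were infected subcutaneously with 150 cercariae and treated at day 21 (juvenile) or day 42 (adult). Single oral gavage, or two doses 12 h apart, given in 7% Tween-80/3% ethanol/water (sonicated) or in 1:19 DMSO:corn oil. Controls received vehicle only. Worm recoveries are group means, n = 5–6.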

[20] = Concentration of drug in plasma at 4h following oral drug adminstration at given dose. Determined by LCMS/MS; format: ADME, organism-based; details: CD1, mouse
Summary of the method: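 Plasma sampled from the mice of the efficacy experiments, each animal sampled once: one animal per group at 1, 4 and 8 h, two per group at 24 h. Plasma prepared by acetonitrile protein precipitation and analysed by LC-MS against a 10-point calibration line spiked in blank matrix, with QCs at three or more levels.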

[21] = Plasma protein binding determined at 1uM by LC-MS/MS.; format: ADME, cell-free; details: mouse
[22] = male, Swiss albino, read-out: Clearance (converted)

SMILES	EC50 (Schistosoma mansoni [1]) [nM]	CC50 [2] [nM]	remaining at 1.5 h, 1 µM [3] [%]	EC50 (Schistosoma mansoni [4]) [nM]	remaining at 1.5 h, 1 µM [5] [%]	bioavailability [7] [%]	clearance [8, 22] [mL/min/kg]	concentration at 24 h [10] [ng/mL]	solubility kinetic at 24 h [11] [µM]	Vd [12] [L/kg]	half-life [13] [h]	AUC(0-inf) [14] [ng·h/mL]	Tmax [15] [h]	concentration at 4 h [16] [ng/mL]	Lipophilicity [18]	concentration at 4 h [20] [ng/mL]	other results
CCc1nc2cnc(-c3ccc(F)c(C(C)C)c3)cn2c1-c1ccc2[nH]ncc2c1F	5.4	11300	59.3	3.9	37.8	–	–	–	–	–	–	–	–	–	–	–	–
Oc1cc(F)c(-c2cnc3cnc(-c4cccc(C(F)(F)F)c4)cn23)c(F)c1	2650	23100	–	2380	–	41.7	9.63	0.1	2.88 (≈ 1.13 µg/mL)	0.918	2.95	870	0.25	171	3.12 =	–	Binding [6]: 99.595%; remaining at 0.5 h, 1 µM [9]: 74.1%; CC50 [17]: 8130 nM
CC(C)c1cc(-c2cn3c(-c4ccc5[nH]ncc5c4F)c(C4CCC4)nc3cn2)ccc1F	4.3	10900	52.1	7.3	25.3	–	–	–	1.35 (≈ 0.599 µg/mL)	–	–	–	–	–	–	–	–
Fc1ccc(-c2cn3c(-c4ccc5[nH]ncc5c4F)c(C(F)(F)F)nc3cn2)cc1C(F)(F)F	–	16600	–	–	–	–	–	–	–	–	–	–	–	298	5.29 =	1500	Efficacy (Schistosoma mansoni [19]): 1.84%
Fc1ccc(-c2cn3c(-c4ccc5[nH]ncc5c4F)c(C4CCC4)nc3cn2)cc1C(F)(F)F	36	–	73.4	36.8	73.6	–	–	–	–	–	–	–	–	–	–	–	–
Cc1nc2cnc(-c3ccc(F)c(C(F)(F)F)c3)cn2c1-c1ccc(O)cc1F	< 641	> 11100	–	< 780	–	13.5	48.5	0.1	1.54 (≈ 0.624 µg/mL)	2.98	2.28	172	0.25	7.79	3.39 =	–	Binding [6]: 99.805%; remaining at 0.5 h, 1 µM [9]: 64.1%; CC50 [17]: 15800 nM
CC(C)c1cc(-c2cn3c(-c4ccc5[nH]ncc5c4F)c(C(C)C)nc3cn2)ccc1F	4.96	11000	46.2	3.98	37.7	64	15	4.17	0.784 (≈ 0.338 µg/mL)	4.48	5.69	558	0.5	119	–	–	–
Oc1ccc(-c2c(C(F)(F)F)nc3cnc(-c4cccc(C(F)(F)F)c4)cn23)c(F)c1	< 443	–	–	< 48.8	–	58.4	41.2	1.9	17.1 (≈ 7.55 µg/mL)	9.55	4.46	203	0.25	43.9	4.84 =	–	Binding [6]: 99.965%; Binding [21]: 100%; remaining at 0.5 h, 1 µM [9]: 58.7%
CC(C)c1nc2cnc(-c3ccc(F)c(C(F)(F)F)c3)cn2c1-c1ccc2[nH]ncc2c1F	–	12000	–	–	–	–	–	–	–	–	–	–	1	318	4.19 =	1150	–
CC(C)c1nc2cnc(-c3cccc(C(F)(F)F)c3)cn2c1-c1ccc(O)cc1F	79.2	9000	–	< 122	–	–	–	–	6.8 (≈ 2.82 µg/mL)	–	–	–	–	–	4.82 =	–	Binding [6]: 99.945%; remaining at 0.5 h, 1 µM [9]: 54.4%; CC50 [17]: 14500 nM
CC(C)c1cc(-c2cn3c(-c4ccc5[nH]ncc5c4F)c(C(F)(F)F)nc3cn2)ccc1F	< 2.67	> 17000	–	–	–	–	–	–	–	–	–	–	0.417	52.3	–	1250	–
Fc1c(-c2c(C(F)(F)F)nc3cnc(-c4cccc(C(F)(F)C(F)(F)F)c4)cn23)ccc2[nH]ncc12	–	10900	–	–	–	–	1.43	–	–	–	–	–	–	655	4.5 =	1100	–
COc1ccc(-c2c(C(F)(F)F)nc3cnc(-c4cccc(C(F)(F)C(F)(F)F)c4)cn23)cc1O	< 10.6	> 11100	–	21	–	9.77	–	0.1	1.05 (≈ 0.529 µg/mL)	4.94	2.11	–	0.25	8.54	4.65 =	–	Binding [6]: 99.98%; clearance [8]: 54.3 mL/min/kg; remaining at 0.5 h, 1 µM [9]: 75.3%; AUC [14]: 153 ng·h/mL
Oc1cc(F)c(-c2c(C3CC3)nc3cnc(-c4ccc(F)c(S(F)(F)(F)(F)F)c4)cn23)c(F)c1	10.4	10100	84.9	5.78	40.2	–	–	–	41.1 (≈ 20.9 µg/mL)	–	–	–	–	–	–	–	–
Fc1c(-c2c(C(F)(F)F)nc3cnc(-c4cccc(OC(F)(F)F)c4)cn23)ccc2[nH]ncc12	23.4	9710	88.7	20.6	54	114	19.3	8.87	–	5.68	5.8	433	0.667	182	–	–	–
CC(C)c1nc2cnc(-c3ccc(F)c(C(F)(F)F)c3)cn2c1-c1c(F)cc(O)cc1F	–	7130	–	< 46.2	–	–	18	–	–	–	–	466	0.25	–	–	4140	–
CC(C)c1cc(-c2cn3c(-c4ccc5[nH]ncc5c4F)c(C4CC4)nc3cn2)ccc1F	–	15800	–	–	–	149	–	–	–	–	6.18	530	1.33	295	6.53 =	104	–
Fc1ccc(-c2cn3c(-c4ccc5[nH]ncc5c4F)c(C4CC4)nc3cn2)cc1S(F)(F)(F)(F)F	29.5	14800	88.6	17.3	101	–	–	–	0.823 (≈ 0.423 µg/mL)	–	–	–	–	–	–	–	–

From ChEMBL document CHEMBL4651341, “The discovery of a novel series of compounds with single-dose efficacy against juvenile and adult Schistosoma species” (PLoS Negl Trop Dis, 2021)
